Our source for the Ki values is ChEMBL document CHEMBL4680371, “Design and Structure-Activity Relationship of a Potent Furin Inhibitor Derived from Influenza Hemagglutinin” (ACS Med Chem Lett, 2021).

The assay has as its target Furin (Homo sapiens, UniProt P09958). The assay is described as follows: Inhibition of recombinant soluble human furin using pyroGlu-Arg-Thr-Lys-Arg-methyl-coumaryl-7-amide as substrate measured after 1 hr. In a few lines: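 Soluble human recombinant furin was tested in a competitive kinetic assay. Ki is reported as the mean ± SD of at least two independent experiments.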

SMILES strings stand for the structures. Where a SMILES comes first, the peptide text is derived from it. [ ]: non-standard residue; d: D form. Abu = CC[C@H](N)C(=O)O

Sequence of Furin (P09958 whole entry): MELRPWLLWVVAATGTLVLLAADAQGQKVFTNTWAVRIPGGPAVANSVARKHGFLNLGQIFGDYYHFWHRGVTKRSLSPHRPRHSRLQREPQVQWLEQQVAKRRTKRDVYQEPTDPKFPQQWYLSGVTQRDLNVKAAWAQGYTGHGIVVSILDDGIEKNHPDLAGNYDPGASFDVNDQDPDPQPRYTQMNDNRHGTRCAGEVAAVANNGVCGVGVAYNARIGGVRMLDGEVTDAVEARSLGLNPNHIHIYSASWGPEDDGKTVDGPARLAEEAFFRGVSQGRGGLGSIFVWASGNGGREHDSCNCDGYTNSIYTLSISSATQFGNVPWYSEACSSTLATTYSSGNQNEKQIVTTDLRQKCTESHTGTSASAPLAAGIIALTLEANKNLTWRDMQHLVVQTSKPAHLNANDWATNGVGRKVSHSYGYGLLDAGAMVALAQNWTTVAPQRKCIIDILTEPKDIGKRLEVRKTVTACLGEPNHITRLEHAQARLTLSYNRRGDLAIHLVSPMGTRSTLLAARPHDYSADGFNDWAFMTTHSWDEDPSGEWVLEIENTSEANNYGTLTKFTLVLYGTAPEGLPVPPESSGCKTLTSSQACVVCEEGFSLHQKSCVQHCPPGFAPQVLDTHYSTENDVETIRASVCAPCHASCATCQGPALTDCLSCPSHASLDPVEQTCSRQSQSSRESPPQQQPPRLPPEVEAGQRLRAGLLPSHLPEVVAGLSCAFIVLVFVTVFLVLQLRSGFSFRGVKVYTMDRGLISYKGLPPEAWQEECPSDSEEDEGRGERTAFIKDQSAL

Broadly, the Ki is a measure of affinity in units of concentration, obtained from inhibition or displacement. Regarding `CC[C@H](NC(=O)[C@H](CCCNC(=N)N)NC(=O)[C@H](C)NC(=O)[C@@H](CO)NC(C)=O)C(=O)N[C@@H](CCCNC(=N)N)C(=O)N[C@@H](CCCCN)C(=O)N[C@@H](CCCCN)C(=O)N[C@@H](CCCNC(=N)N)C(=O)N[C@H](C(N)=O)[C@@H](C)O`, the Ki stood at 15 nM.
Consider `CC(=O)N[C@@H](CCCCN)C(=O)N[C@@H](C)C(=O)N[C@@H](CCCNC(=N)N)C(=O)N[C@@H](CCCNC(=N)N)C(=O)N[C@@H](CCCNC(=N)N)C(=O)N[C@@H](CCCCN)C(=O)N[C@@H](CCCCN)C(=O)N[C@@H](CCCNC(=N)N)C(=O)N[C@H](C(N)=O)[C@@H](C)O`, for which the Ki is 13 nM.
The same measure for `CC(=O)N[C@@H](CCCNC(=N)N)C(=O)N[C@@H](C)C(=O)N[C@H](C(=O)N[C@@H](CCCNC(=N)N)C(=O)N[C@@H](CCCNC(=N)N)C(=O)N[C@@H](CCCCN)C(=O)N[C@@H](CCCCN)C(=O)N[C@@H](CCCNC(=N)N)C(=O)N[C@H](C(N)=O)[C@@H](C)O)[C@@H](C)O`: 28 nM.
The figure for `CC(=O)N[C@@H](C)C(=O)N[C@H](C(=O)N[C@@H](CCCNC(=N)N)C(=O)N[C@@H](CCCNC(=N)N)C(=O)N[C@@H](CCCNC(=N)N)C(=O)N[C@@H](CCCCN)C(=O)N[C@@H](CCCCN)C(=O)N[C@@H](CCCNC(=N)N)C(=O)N[C@H](C(N)=O)[C@@H](C)O)C(C)C` (Ac-AVRRRKKRT-NH2) is 10 nM; for `CC(=O)N[C@@H](CCCNC(=N)N)C(=O)N[C@@H](C)C(=O)N[C@@H](CCC(N)=O)C(=O)N[C@@H](CCCNC(=N)N)C(=O)N[C@@H](CCCNC(=N)N)C(=O)N[C@@H](CCCCN)C(=O)N[C@@H](CCCCN)C(=O)N[C@@H](CCCNC(=N)N)C(=O)N[C@H](C(N)=O)[C@@H](C)O` it is 20 nM; for `CC(=O)N[C@@H](CCCNC(=N)N)C(=O)N[C@@H](CCCCN)C(=O)N[C@@H](CCCNC(=N)N)C(=O)N[C@@H](CCCNC(=N)N)C(=O)N[C@@H](CCCNC(=N)N)C(=O)N[C@@H](CCCCN)C(=O)N[C@@H](CCCCN)C(=O)N[C@@H](CCCNC(=N)N)C(=O)N[C@H](C(N)=O)[C@@H](C)O` it is 16 nM.
The same measure for `CC[C@H](C)[C@H](NC(=O)[C@H](CCCNC(=N)N)NC(=O)[C@H](C)NC(=O)[C@@H](NC(C)=O)C(C)C)C(=O)N[C@@H](CCCNC(=N)N)C(=O)N[C@@H](CCCCN)C(=O)N[C@@H](CCCCN)C(=O)N[C@@H](CCCNC(=N)N)C(=O)N[C@H](C(N)=O)[C@@H](C)O` (Ac-VARIRKKRT-NH2): 10 nM; for `CC(=O)N[C@@H](CCCNC(=N)N)C(=O)N[C@@H](C)C(=O)NCC(=O)N[C@@H](CCCNC(=N)N)C(=O)N[C@@H](CCCNC(=N)N)C(=O)N[C@@H](CCCCN)C(=O)N[C@@H](CCCCN)C(=O)N[C@@H](CCCNC(=N)N)C(=O)N[C@H](C(N)=O)[C@@H](C)O`: 35 nM; for `CC(=O)N[C@@H](CCCNC(=N)N)C(=O)N[C@@H](C)C(=O)N[C@@H](CCCNC(=N)N)C(=O)N[C@@H](CC(=O)O)C(=O)N[C@@H](CCCNC(=N)N)C(=O)N[C@@H](CCCCN)C(=O)N[C@@H](CCCCN)C(=O)N[C@@H](CCCNC(=N)N)C(=O)N[C@H](C(N)=O)[C@@H](C)O`: 130 nM.
For `CC(=O)N[C@@H](CCCNC(=N)N)C(=O)N[C@@H](Cc1c[nH]cn1)C(=O)N[C@@H](CCCNC(=N)N)C(=O)N[C@@H](CCCNC(=N)N)C(=O)N[C@@H](CCCNC(=N)N)C(=O)N[C@@H](CCCCN)C(=O)N[C@@H](CCCCN)C(=O)N[C@@H](CCCNC(=N)N)C(=O)N[C@H](C(N)=O)[C@@H](C)O`, the Ki is 21 nM.
The same measure for `CC(=O)N[C@@H](Cc1c[nH]cn1)C(=O)N[C@@H](C)C(=O)N[C@@H](CCCNC(=N)N)C(=O)N[C@@H](CCCNC(=N)N)C(=O)N[C@@H](CCCNC(=N)N)C(=O)N[C@@H](CCCCN)C(=O)N[C@@H](CCCCN)C(=O)N[C@@H](CCCNC(=N)N)C(=O)N[C@H](C(N)=O)[C@@H](C)O`: 12 nM; for `CC(=O)N[C@@H](CCCNC(=N)N)C(=O)NCC(=O)N[C@@H](CCCNC(=N)N)C(=O)N[C@@H](CCCNC(=N)N)C(=O)N[C@@H](CCCNC(=N)N)C(=O)N[C@@H](CCCCN)C(=O)N[C@@H](CCCCN)C(=O)N[C@@H](CCCNC(=N)N)C(=O)N[C@H](C(N)=O)[C@@H](C)O`: 17 nM.
Take `CC(=O)N[C@@H](CC(N)=O)C(=O)N[C@@H](C)C(=O)N[C@@H](CCCNC(=N)N)C(=O)N[C@@H](CCCNC(=N)N)C(=O)N[C@@H](CCCNC(=N)N)C(=O)N[C@@H](CCCCN)C(=O)N[C@@H](CCCCN)C(=O)N[C@@H](CCCNC(=N)N)C(=O)N[C@H](C(N)=O)[C@@H](C)O`: the inhibition constant (Ki) is 12 nM.
The same measure for `CC(=O)N[C@@H](CCCNC(=N)N)C(=O)N[C@@H](CCC(N)=O)C(=O)N[C@@H](CCCNC(=N)N)C(=O)N[C@@H](CCCNC(=N)N)C(=O)N[C@@H](CCCNC(=N)N)C(=O)N[C@@H](CCCCN)C(=O)N[C@@H](CCCCN)C(=O)N[C@@H](CCCNC(=N)N)C(=O)N[C@H](C(N)=O)[C@@H](C)O`: 19 nM; for `CC(=O)N[C@@H](CCCNC(=N)N)C(=O)N[C@@H](C)C(=O)N[C@@H](CC(=O)O)C(=O)N[C@@H](CCCNC(=N)N)C(=O)N[C@@H](CCCNC(=N)N)C(=O)N[C@@H](CCCCN)C(=O)N[C@@H](CCCCN)C(=O)N[C@@H](CCCNC(=N)N)C(=O)N[C@H](C(N)=O)[C@@H](C)O`: 270 nM; for `CC[C@H](C)[C@H](NC(=O)[C@H](C)NC(=O)[C@H](CCCNC(=N)N)NC(C)=O)C(=O)N[C@@H](CCCNC(=N)N)C(=O)N[C@@H](CCCNC(=N)N)C(=O)N[C@@H](CCCCN)C(=O)N[C@@H](CCCCN)C(=O)N[C@@H](CCCNC(=N)N)C(=O)N[C@H](C(N)=O)[C@@H](C)O`: 26 nM.
The same measure for `CSCC[C@H](NC(=O)[C@H](C)NC(=O)[C@H](CCCNC(=N)N)NC(C)=O)C(=O)N[C@@H](CCCNC(=N)N)C(=O)N[C@@H](CCCNC(=N)N)C(=O)N[C@@H](CCCCN)C(=O)N[C@@H](CCCCN)C(=O)N[C@@H](CCCNC(=N)N)C(=O)N[C@H](C(N)=O)[C@@H](C)O`: 31 nM; for `CC(=O)N[C@@H](CCCNC(=N)N)C(=O)N[C@@H](C)C(=O)N[C@@H](CO)C(=O)N[C@@H](CCCNC(=N)N)C(=O)N[C@@H](CCCNC(=N)N)C(=O)N[C@@H](CCCCN)C(=O)N[C@@H](CCCCN)C(=O)N[C@@H](CCCNC(=N)N)C(=O)N[C@H](C(N)=O)[C@@H](C)O`: 29 nM.
The same measure for `CC(=O)N[C@@H](C)C(=O)N[C@@H](C)C(=O)N[C@@H](CCCNC(=N)N)C(=O)N[C@@H](CCCNC(=N)N)C(=O)N[C@@H](CCCNC(=N)N)C(=O)N[C@@H](CCCCN)C(=O)N[C@@H](CCCCN)C(=O)N[C@@H](CCCNC(=N)N)C(=O)N[C@H](C(N)=O)[C@@H](C)O`: 11 nM.
In the case of `CC(=O)N[C@@H](CCC(N)=O)C(=O)N[C@@H](C)C(=O)N[C@@H](CCCNC(=N)N)C(=O)N[C@@H](CCCNC(=N)N)C(=O)N[C@@H](CCCNC(=N)N)C(=O)N[C@@H](CCCCN)C(=O)N[C@@H](CCCCN)C(=O)N[C@@H](CCCNC(=N)N)C(=O)N[C@H](C(N)=O)[C@@H](C)O`, the inhibition constant Ki worked out at 10 nM.
For `CC(=O)N[C@@H](CCCNC(=N)N)C(=O)N[C@@H](C)C(=O)N[C@@H](CC(C)C)C(=O)N[C@@H](CCCNC(=N)N)C(=O)N[C@@H](CCCNC(=N)N)C(=O)N[C@@H](CCCCN)C(=O)N[C@@H](CCCCN)C(=O)N[C@@H](CCCNC(=N)N)C(=O)N[C@H](C(N)=O)[C@@H](C)O`, the Ki came out at 14 nM.
The same measure for `CC[C@H](NC(C)=O)C(=O)N[C@@H](C)C(=O)N[C@@H](CCCNC(=N)N)C(=O)N[C@H](C(=O)N[C@@H](CCCNC(=N)N)C(=O)N[C@@H](CCCCN)C(=O)N[C@@H](CCCCN)C(=O)N[C@@H](CCCNC(=N)N)C(=O)N[C@H](C(N)=O)[C@@H](C)O)[C@@H](C)CC` (Ac-[Abu]ARIRKKRT-NH2): 6 nM; for `CC(=O)N[C@@H](CCCNC(=N)N)C(=O)N[C@H](C(=O)N[C@@H](CCCNC(=N)N)C(=O)N[C@@H](CCCNC(=N)N)C(=O)N[C@@H](CCCNC(=N)N)C(=O)N[C@@H](CCCCN)C(=O)N[C@@H](CCCCN)C(=O)N[C@@H](CCCNC(=N)N)C(=O)N[C@H](C(N)=O)[C@@H](C)O)C(C)C`: 16 nM.
The same measure for `CC(=O)NCC(=O)N[C@@H](C)C(=O)N[C@@H](CCCNC(=N)N)C(=O)N[C@@H](CCCNC(=N)N)C(=O)N[C@@H](CCCNC(=N)N)C(=O)N[C@@H](CCCCN)C(=O)N[C@@H](CCCCN)C(=O)N[C@@H](CCCNC(=N)N)C(=O)N[C@H](C(N)=O)[C@@H](C)O`: 11 nM; for `CC(=O)N[C@@H](CCC(=O)O)C(=O)N[C@@H](C)C(=O)N[C@@H](CCCNC(=N)N)C(=O)N[C@@H](CCCNC(=N)N)C(=O)N[C@@H](CCCNC(=N)N)C(=O)N[C@@H](CCCCN)C(=O)N[C@@H](CCCCN)C(=O)N[C@@H](CCCNC(=N)N)C(=O)N[C@H](C(N)=O)[C@@H](C)O`: 11 nM; for `CC(=O)N[C@@H](CCCNC(=N)N)C(=O)N[C@@H](C)C(=O)N[C@@H](CCCNC(=N)N)C(=O)N[C@@H](CC(C)C)C(=O)N[C@@H](CCCNC(=N)N)C(=O)N[C@@H](CCCCN)C(=O)N[C@@H](CCCCN)C(=O)N[C@@H](CCCNC(=N)N)C(=O)N[C@H](C(N)=O)[C@@H](C)O`: 11 nM.
The same measure for `CC(=O)N[C@@H](CCCNC(=N)N)C(=O)N1CCC[C@H]1C(=O)N[C@@H](CCCNC(=N)N)C(=O)N[C@@H](CCCNC(=N)N)C(=O)N[C@@H](CCCNC(=N)N)C(=O)N[C@@H](CCCCN)C(=O)N[C@@H](CCCCN)C(=O)N[C@@H](CCCNC(=N)N)C(=O)N[C@H](C(N)=O)[C@@H](C)O`: 17 nM; for `CC[C@H](C)[C@H](NC(=O)[C@H](CCCNC(=N)N)NC(=O)[C@H](C)NC(=O)[C@H](CCC(=O)O)NC(C)=O)C(=O)N[C@@H](CCCNC(=N)N)C(=O)N[C@@H](CCCCN)C(=O)N[C@@H](CCCCN)C(=O)N[C@@H](CCCNC(=N)N)C(=O)N[C@H](C(N)=O)[C@@H](C)O` (Ac-EARIRKKRT-NH2): 12 nM.
With `CC(=O)N[C@@H](CCCNC(=N)N)C(=O)N[C@@H](C)C(=O)N[C@@H](CCCNC(=N)N)C(=O)N[C@@H](Cc1c[nH]cn1)C(=O)N[C@@H](CCCNC(=N)N)C(=O)N[C@@H](CCCCN)C(=O)N[C@@H](CCCCN)C(=O)N[C@@H](CCCNC(=N)N)C(=O)N[C@H](C(N)=O)[C@@H](C)O`, the inhibitory constant (Ki) amounted to 22 nM.
The same measure for `CC(=O)N[C@@H](CCCNC(=N)N)C(=O)N[C@@H](C)C(=O)N[C@@H](CCCNC(=N)N)C(=O)NCC(=O)N[C@@H](CCCNC(=N)N)C(=O)N[C@@H](CCCCN)C(=O)N[C@@H](CCCCN)C(=O)N[C@@H](CCCNC(=N)N)C(=O)N[C@H](C(N)=O)[C@@H](C)O`: 36 nM.
